Calls of active or inactive are those of the source.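 How the source made its calls, unless noted: active means viability at or under a set limit in both replicates, limit being median viability minus 3 SD (cut at about 48% in these data, passing the limit was not always enough); inconclusive means at or under the limit in just one replicate; inactive means at or above the limit in both replicates.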
Legend:
[1] = molecular target: Pantothenate synthetase (Mycobacterium tuberculosis (strain ATCC 25618 / H37Rv)) (UniProt P9WIL5); assay: Coupled enzyme confirmation of inhibitors against recombinant Mtb PanC (AID 375; call rule not given here;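 further: 0% = full reaction with vehicle and 100% = no enzyme background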); details: coupled enzyme assay; at 10 µM, stronger effect = higher value
[2] = Her2 expression decrease, cell viability multiplex – SKBR3 breast tumor cells, AlphaScreen, ATP viability, primary screen (AID 461;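 active means Her2 level under about 52% in both replicate screens, with viability over 70% of control, limit read from the data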;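 on Her2 level: lower value means less Her2 protein in the cells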;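 on viability: percent of carrier control wells set as 100% viability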); details: SKBR3 Her2 protein level, 18-24 h, measured here: SKBR3 viability, ATP luminescence, at 10 µM
[3] = molecular target: Receptor tyrosine-protein kinase erbB-2 (Homo sapiens) (UniProt P04626); assay: as above; details: 18-24 h, at 10 µM, stronger effect = lower value
[4] = reduced viability of SK-BR-3 breast cancer cells – cell-based, 24 h, human, pilot screen (AID 572;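 active means viability at or below 10% of carrier control in both of two separate runs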;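 further: compound exposure lasted between 18 and 24 h rather than exactly 24 h; 100% = carrier-treated control wells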); details: SK-BR-3 viability, CellTiter-Glo luminescence, at 10 µM, stronger effect = lower value
[5] = HUVEC growth inhibition – cell-based, human, primary screen (AID 575;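 active means viability at or below 30% in both replicate assays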;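 further: 100% = median of untreated cell wells with 0.1% DMSO on each plate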); details: HUVEC proliferation, CellTiter-Glo luminescence, 72 h; at 10 µM; stronger effect = lower value
Summary of the method: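 System – primary HUVEC, no more than 12 passages · Medium – Low-serum (2% FBS) EBM, supplemented · Times – 72 h exposure, 37 °C, 5% CO2, 30 min RT equilibration · Measured by – luminescent ATP assay · Read-out – % viability relative to median vehicle-well signal on each plate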

[6] = H69AR cell proliferation blockers – human, duplicate replicates, primary screen (AID 580); details: H69AR lung tumor cells viability, ATP luminescence, 72 h; at 10 µM; stronger effect = lower value;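 further: 100% = mean luminescence of untreated wells and 0% = no signal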
[7] = MRP1 drug-resistance reversers in H69AR cells – cell-based, doxorubicin co-treatment, pilot screen (AID 601;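 active means viability loss from added drug above about 55%, and viability with drug at most 40%, in both replicates, limit read from the data, passing the limit was not always enough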); details: CellTiter-Glo, 72 h, at 10 µM; for differential viability (reversal): stronger effect = higher value
[8] = yeast transport mutant growth inhibition pilot in 384-well plates, post-Golgi transport modulator project (AID 636; in the data active means inhibition above about 31%); details: absorbance 615 nm, about 18 h, stronger effect = higher value
[9] = growth suppression of yeast trafficking mutant, preliminary HTS, modulators of trafficking downstream of Golgi apparatus project, 1536-format plate, OD 615 nm (AID 637; in the data active means inhibition above about 30%); details: yeast transport mutant growth, absorbance 615 nm, 18 h; stronger effect = higher value
[10] = H69AR cells + 2 uM doxorubicin, measured here: viability with 2 uM doxorubicin, stronger effect = lower value
[11] = H69AR cells, compound alone cytotoxicity

Pantothenate synthetase (Mycobacterium tuberculosis (strain ATCC 25618 / H37Rv)), sequence (P9WIL5 whole entry, looked up): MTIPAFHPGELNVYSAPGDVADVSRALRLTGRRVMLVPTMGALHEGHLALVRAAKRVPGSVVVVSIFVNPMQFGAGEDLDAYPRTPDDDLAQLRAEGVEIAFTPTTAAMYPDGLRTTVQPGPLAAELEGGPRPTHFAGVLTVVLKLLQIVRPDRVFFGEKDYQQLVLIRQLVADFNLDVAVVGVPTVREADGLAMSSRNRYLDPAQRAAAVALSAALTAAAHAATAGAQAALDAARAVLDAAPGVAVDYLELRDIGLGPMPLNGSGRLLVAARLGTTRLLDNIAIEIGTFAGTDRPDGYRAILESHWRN
Receptor tyrosine-protein kinase erbB-2 (Homo sapiens), sequence (P04626 whole entry, looked up): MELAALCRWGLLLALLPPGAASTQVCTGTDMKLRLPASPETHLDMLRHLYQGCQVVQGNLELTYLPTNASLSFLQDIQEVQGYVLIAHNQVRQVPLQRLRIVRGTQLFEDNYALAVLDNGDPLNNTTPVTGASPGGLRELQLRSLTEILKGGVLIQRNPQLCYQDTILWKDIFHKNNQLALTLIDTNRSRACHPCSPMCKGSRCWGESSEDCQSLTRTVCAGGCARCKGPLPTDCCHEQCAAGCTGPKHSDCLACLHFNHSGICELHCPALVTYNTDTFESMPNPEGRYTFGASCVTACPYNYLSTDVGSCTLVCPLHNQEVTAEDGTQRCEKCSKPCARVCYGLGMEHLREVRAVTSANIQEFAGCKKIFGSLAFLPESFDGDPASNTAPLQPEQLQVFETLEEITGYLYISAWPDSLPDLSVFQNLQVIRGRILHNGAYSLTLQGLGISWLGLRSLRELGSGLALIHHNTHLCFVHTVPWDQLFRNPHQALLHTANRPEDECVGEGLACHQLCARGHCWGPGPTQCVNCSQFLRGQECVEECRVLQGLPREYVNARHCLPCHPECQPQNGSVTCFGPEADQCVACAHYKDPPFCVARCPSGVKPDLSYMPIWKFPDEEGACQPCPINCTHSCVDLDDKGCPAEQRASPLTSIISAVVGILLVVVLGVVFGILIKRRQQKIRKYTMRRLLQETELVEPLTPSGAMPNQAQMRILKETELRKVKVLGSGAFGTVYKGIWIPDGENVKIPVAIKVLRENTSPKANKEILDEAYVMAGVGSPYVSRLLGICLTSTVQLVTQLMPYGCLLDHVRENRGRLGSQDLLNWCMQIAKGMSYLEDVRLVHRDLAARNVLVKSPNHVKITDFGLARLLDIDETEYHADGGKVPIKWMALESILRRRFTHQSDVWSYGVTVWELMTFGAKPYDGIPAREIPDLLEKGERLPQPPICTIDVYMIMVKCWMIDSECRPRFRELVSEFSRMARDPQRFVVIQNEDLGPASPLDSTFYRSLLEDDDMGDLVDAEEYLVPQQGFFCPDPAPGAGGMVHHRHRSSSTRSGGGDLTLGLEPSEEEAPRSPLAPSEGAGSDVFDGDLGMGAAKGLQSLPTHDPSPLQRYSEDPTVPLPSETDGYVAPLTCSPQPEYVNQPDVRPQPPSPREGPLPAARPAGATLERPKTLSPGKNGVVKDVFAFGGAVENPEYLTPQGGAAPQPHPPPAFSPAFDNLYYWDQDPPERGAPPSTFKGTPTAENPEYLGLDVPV

SMILES	inhibition [1]	viability [2] [%]	Her2 level [3]	viability [4]	viability [5]	viability [6]	differential viability (reversal) ([7]; H69AR cells + 2 uM doxorubicin)	viability [7, 10] [%]	viability [7, 11] [%]	inhibition [8]	inhibition [9]
CC12CCCCC1=[N+]([O-])CN2O (stereo not drawn)	5% (inactive)	102	112% (inactive)	102% (inactive)	109% (inactive)	105% (inactive)	15.9% (inactive)	89.4	105	-1.33% (inactive)	8.71% (inactive)
Cn1c(O)c(C=NCc2ccco2)c(=O)n(C)c1=O	0% (inactive)	106	96% (inactive)	106% (inactive)	96.8% (inactive)	95.1% (inactive)	5% (inactive)	90.1	95.1	-4.53% (inactive)	14.7% (inactive)
O=C(c1ccc(CS(=O)(=O)c2ccccc2)o1)N1CCC2(CC1)OCCO2	0% (inactive)	90	112% (inactive)	90% (inactive)	96.5% (inactive)	85% (inactive)	-6.95% (inactive)	92	85	-2.11% (inactive)	-2.73% (inactive)
O=C1CC(N2CCC(n3c(=O)[nH]c4ccccc43)CC2)C(=O)N1c1ccc(F)cc1 (stereo not drawn)	5% (inactive)	93.5	67.5% (inactive)	93.5% (inactive)	80.7% (inactive)	103% (inactive)	3.01% (inactive)	100	103	-4.74% (inactive)	-6.5% (inactive)
NC(=O)OCCSc1nnc(-c2cccc(C(N)=S)c2)o1	2% (inactive)	103	88% (inactive)	103% (inactive)	108% (inactive)	105% (inactive)	13.7% (inactive)	91	105	-6% (inactive)	0.65% (inactive)
CCOc1ccc(Br)c(C2(O)CC(C)N(C)CC2C)c1 (stereo not drawn)	1% (inactive)	80.5	80.5% (inactive)	80.5% (inactive)	68.2% (inactive)	96.7% (inactive)	19.5% (inactive)	77.1	96.7	-6% (inactive)	-1.48% (inactive)
O=C(c1ccc2nc3ccc(Cl)cc3c(=O)n2c1)N1CCC2(CC1)OCCO2	12% (inactive)	97.5	91.5% (inactive)	97.5% (inactive)	98% (inactive)	96.7% (inactive)	1.37% (inactive)	95.4	96.7	-3.87% (inactive)	1.94% (inactive)
CN1CCC(N(C)c2ncnc3ccc(Br)cc23)CC1	0% (inactive)	100	99.5% (inactive)	100% (inactive)	78.5% (inactive)	87.9% (inactive)	-25.8% (inactive)	114	87.9	-6.1% (inactive)	0.79% (inactive)
CC(C)OCCCNC(=O)c1c(N)n(CC2CCCO2)c2nc3ccccc3nc12 (stereo not drawn)	2% (inactive)	100	71.5% (inactive)	100% (inactive)	55.2% (inactive)	59.6% (inactive)	-19.6% (inactive)	79.2	59.6	-4.8% (inactive)	-4.13% (inactive)
CC#CP(=O)(OCC)C(O)(c1ccccc1)C(F)(F)F (stereo not drawn)	0% (inactive)	91	85% (inactive)	91% (inactive)	96.7% (inactive)	96.9% (inactive)	14.4% (inactive)	82.5	96.9	-2.93% (inactive)	2.13% (inactive)
COc1ccccc1-n1c(O)c(C=NCc2ccc3c(c2)OCO3)c(=O)[nH]c1=O	7% (inactive)	93.5	91.5% (inactive)	93.5% (inactive)	81.3% (inactive)	91.8% (inactive)	3.46% (inactive)	88.3	91.8	-2.43% (inactive)	-0.48% (inactive)
Cc1ccccc1NC1=NCCCS1	3% (inactive)	106	101% (inactive)	106% (inactive)	99.3% (inactive)	95.1% (inactive)	-1.09% (inactive)	96.1	95.1	-4.61% (inactive)	-0.67% (inactive)
O=C(Cc1ccccc1)OC(COCc1ccccc1)CN1CCOCC1 (stereo not drawn)	3% (inactive)	83	99% (inactive)	83% (inactive)	88.3% (inactive)	94.2% (inactive)	4.79% (inactive)	89.4	94.2	-7.47% (inactive)	-0.98% (inactive)
